In ChEMBL document CHEMBL1135810, “Water-soluble, core-modified porphyrins as novel, longer-wavelength-absorbing sensitizers for photodynamic therapy. II. Effects of core heteroatoms and meso-substituents on biological activity” (J Med Chem, 2002) one finds EC50 data, which are given here for 14 compounds.

Bounds are passed on as bounds.

This test deals with Colon 26. In words: Effective concentration required to give 50% cell kill with 4 J/cm**2 of light.(Dark and light induced toxicity towards murine colon carcinoma cell line(COLO-26 cells)). Format: functional, cell-based. To be noted: Mus musculus, Colon 26, light or radiation study. The essentials:
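Colo-26 mouse colon carcinoma cells grown in RPMI 1640 with 10% fetal calf serum at 37 °C, 5% CO2, plated at 5×10^3 cells/well the evening before. Cells were PBS-washed, then kept 24 h at 37 °C in the dark with graded sensitizer in HBSS, washed, and irradiated in PBS with filtered 590–800 nm light (methods state 570–800 nm) to 4 J cm-2. Dark controls were not irradiated. After 24 h in growth medium, MTT survival was read, and EC50 was taken from surviving fraction vs concentration.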
As usually defined, the EC50 is the concentration at which the effect is half-maximal. The low end stands for higher potency in that assay, the high end for lower potency in that assay. Regarding `CN(C)c1ccc(-c2c3nc(c(-c4ccc(S(=O)(=O)O)cc4)c4ccc(s4)c(-c4ccc(S(=O)(=O)O)cc4)c4nc(c(-c5ccc(N(C)C)cc5)c5ccc2s5)C=C4)C=C3)cc1`, the EC50 amounted to 640 nM.

For `O=S(=O)(O)c1ccc(-c2c3nc(c(-c4ccc(F)cc4)c4ccc([se]4)c(-c4ccc(F)cc4)c4nc(c(-c5ccc(S(=O)(=O)O)cc5)c5ccc2[se]5)C=C4)C=C3)cc1`, the concentration giving a half-maximal response (EC50) is 7900 nM.

On to `O=S(=O)(O)c1ccc(-c2c3nc(c(-c4ccc(F)cc4)c4ccc(s4)c(-c4ccc(F)cc4)c4nc(c(-c5ccc(S(=O)(=O)O)cc5)c5ccc2[nH]5)C=C4)C=C3)cc1`, for which it took 2100 nM to reach a half-maximal effect (EC50).

`O=S(=O)(O)c1ccc(-c2c3nc(c(-c4ccc(C(F)(F)F)cc4)c4ccc(s4)c(-c4ccc(C(F)(F)F)cc4)c4nc(c(-c5ccc(S(=O)(=O)O)cc5)c5ccc2s5)C=C4)C=C3)cc1`: the EC50 was more than 100000 nM.

`O=C(O)COc1ccc(-c2c3nc(c(-c4ccc(F)cc4)c4ccc(s4)c(-c4ccc(F)cc4)c4nc(c(-c5ccc(OCC(=O)O)cc5)c5ccc2s5)C=C4)C=C3)cc1` came in with an EC50 of 430 nM.

Consider `O=S(=O)(O)c1ccc(-c2c3nc(c(-c4ccc(S(=O)(=O)O)cc4)c4ccc([nH]4)c(-c4ccc(S(=O)(=O)O)cc4)c4ccc(s4)c(-c4ccc(S(=O)(=O)O)cc4)c4nc2C=C4)C=C3)cc1`, for which the EC50 is more than 100000 nM.

`O=S(=O)(O)c1ccc(-c2c3nc(c(-c4ccc(F)cc4)c4ccc([se]4)c(-c4ccc(F)cc4)c4nc(c(-c5ccc(S(=O)(=O)O)cc5)c5ccc2s5)C=C4)C=C3)cc1`: the concentration giving a half-maximal response (EC50) worked out at 1200 nM.

In turn, `O=S(=O)(O)c1ccc(-c2c3nc(c(-c4ccc(S(=O)(=O)O)cc4)c4ccc([nH]4)c(-c4ccc(S(=O)(=O)O)cc4)c4ccc([nH]4)c(-c4ccc(S(=O)(=O)O)cc4)c4nc2C=C4)C=C3)cc1` displayed a concentration for a half-maximal effect (EC50) of 125000 nM.

With `O=S(=O)(O)c1ccc(-c2c3nc(c(-c4ccc(S(=O)(=O)O)cc4)c4ccc(s4)c(-c4ccc(S(=O)(=O)O)cc4)c4nc(c(-c5ccc(S(=O)(=O)O)cc5)c5ccc2s5)C=C4)C=C3)cc1`, the midpoint of the response, the EC50, lay at 30000 nM.

The compound `O=S(=O)(O)c1ccc(-c2c3nc(c(-c4ccc(S(=O)(=O)O)cc4)c4ccc([se]4)c(-c4ccc(S(=O)(=O)O)cc4)c4nc(c(-c5ccc(S(=O)(=O)O)cc5)c5ccc2[se]5)C=C4)C=C3)cc1` had a concentration giving a half-maximal response (EC50) of more than 100000 nM.

The compound `O=C(O)COc1ccc(-c2c3nc(c(-c4ccccc4)c4ccc(s4)c(-c4ccccc4)c4nc(c(-c5ccc(OCC(=O)O)cc5)c5ccc2s5)C=C4)C=C3)cc1` registered an EC50 of 150 nM.

In turn, `O=S(=O)(O)c1ccc(-c2c3nc(c(-c4ccc(F)cc4)c4ccc(s4)c(-c4ccc(F)cc4)c4nc(c(-c5ccc(S(=O)(=O)O)cc5)c5ccc2s5)C=C4)C=C3)cc1` came in with a 50% effective concentration (EC50) of 1600 nM.

With `O=S(=O)(O)c1ccc(-c2c3nc(c(-c4ccc(F)cc4)c4ccc(s4)c(-c4ccc(F)cc4)c4nc(c(-c5ccc(S(=O)(=O)O)cc5)c5ccc2[se]5)C=C4)C=C3)cc1`, it took 2100 nM to reach a half-maximal effect (EC50).

Compound `Cc1ccc(-c2c3nc(c(-c4ccc(S(=O)(=O)O)cc4)c4ccc(s4)c(-c4ccc(S(=O)(=O)O)cc4)c4nc(c(-c5ccc(C)cc5S(=O)(=O)O)c5ccc2s5)C=C4)C=C3)c(S(=O)(=O)O)c1` registered an EC50 of 12000 nM.
